Source: PubChem (Broad Institute)
Sampled rows, rich in hits. Any-hit rate of the full collection: about 3.2%.
S100A4 MyoIIA: inhibitors of S100A4-myosin IIA peptide binding, primary screen, biochemical, fluorescence polarization, TAMRA-MyoIIA peptide; Protein S100-A4 (Homo sapiens), P26447; inhibition, % at 10.7 µM; 0.14% of 360,000 active; AID 652163, 2013;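 active = mean inhibition of at least 70% across replicates, with every replicate also reaching that level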
Target sequence (P26447 whole entry, looked up): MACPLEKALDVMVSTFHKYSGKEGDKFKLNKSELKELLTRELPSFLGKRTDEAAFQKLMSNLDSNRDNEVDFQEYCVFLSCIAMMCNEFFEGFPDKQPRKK
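Test system: S100A4 monomer protein. Medium: HEPES buffer with Ca2+, pH 7.2. Reagent: fluorescent myosin IIA peptide, 5 nM. Compound dosing: single-point compound testing. Timing: 5 min between mix addition and reading. Benchmarks: DMSO neutral and TFP positive wells.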
PfHsp90 yeast 2: growth inhibition of PfHsp90-expressing yeast, primary screen, antimalarial PfHsp90 inhibitor project, S. cerevisiae, BacTiter-Glo luminescence, single point, set 2; AID 504621, 2011; inhibition, % at 9.4 µM; 0.32% of 310,000 active; BacTiter-Glo ATP, 48 h; yeast lacking PDR1 and PDR3 efflux regulators;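 active = every replicate shows inhibition above about 80%, whatever the replicate mean, limit read from the data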
AF4-AF9 inh: inhibitors of AF4 peptide binding to AF9, primary screen, biochemical, AlphaScreen, biotin-AF4 peptide, FLAG-AF9, single point | 0.47% of 350,000 active | AID 651704, 2012 | inhibition, % at 10 µM;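 active = every replicate reaching a set inhibition limit, whatever the replicate mean, cut at about 25% in these data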
Target sequence (P42568 whole entry, looked up): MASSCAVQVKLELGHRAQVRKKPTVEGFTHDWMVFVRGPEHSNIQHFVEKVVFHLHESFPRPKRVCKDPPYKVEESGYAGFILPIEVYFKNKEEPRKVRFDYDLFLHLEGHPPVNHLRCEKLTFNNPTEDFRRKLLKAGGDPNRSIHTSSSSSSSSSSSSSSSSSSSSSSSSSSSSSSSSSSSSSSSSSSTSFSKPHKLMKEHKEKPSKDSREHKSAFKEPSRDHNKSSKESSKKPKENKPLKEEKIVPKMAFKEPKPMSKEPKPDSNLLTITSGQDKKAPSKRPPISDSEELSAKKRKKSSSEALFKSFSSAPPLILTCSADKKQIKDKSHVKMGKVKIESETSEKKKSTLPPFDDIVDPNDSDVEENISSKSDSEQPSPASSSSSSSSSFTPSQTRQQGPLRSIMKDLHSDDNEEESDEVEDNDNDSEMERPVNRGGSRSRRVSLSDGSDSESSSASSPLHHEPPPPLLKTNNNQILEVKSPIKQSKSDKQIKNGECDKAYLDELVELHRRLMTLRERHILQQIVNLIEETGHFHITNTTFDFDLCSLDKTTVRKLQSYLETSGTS
Ecoli rRNA inh: reduced GFP signal of wild-type E. coli, primary screen, bacterial rRNA inhibitor project, GFP/RFP fluorescence, OD600, single point | 1.6% of 350,000 active | E. coli WT GFP vs humanized-ribosome RFP mutants, 24 h; active compounds read low; DMSO median 0, no signal -100 | GFP signal change (wild-type ribosome), % (no concentration beside the values);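 active = significant combined selectivity score with lowered wild-type GFP, culture density cut under 30%, mutant RFP and density less affected; inactive = any of these conditions unmet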
DENV2 CPE rescue: inhibitors of DENV2 cytopathic effect, primary screen, cell-based, plate reader, single concentration | DENV2-infected cells, cytopathic effect rescue | CPE inhibition, % at 9.99 µM | 1.7% of 350,000 active | AID 651640, 2012; in the data active = CPE inhibition above about 20%, passing the limit was not always enough; tested in BHK-21 cells
Cneo AK release: Cryptococcus neoformans cell lysis inducers, primary screen, AK release luminescence, single concentration | AID 651654, 2012 | lysis activity, % at 15 µM | C. neoformans lysis, adenylate kinase release luminescence, 4 h; normalised: neutral wells 0, clomiphene wells 100 | 0.2% of 360,000 active;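 active = mean lysis activity across replicates of at least 80%, whatever share of replicates individually reach that level; inactive = mean lysis activity below 80%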
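Assay system: C. neoformans cells. Amount: yeast cell density of 5 × 10^6 cells/mL. Technique: AK luminescence. Buffer or medium: YPD. Times: static 4 h at 37 °C with compound, 1 h detection. Dosing: single-point compound dose. Read-out: lysis from increased AK signal.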
Of the large screens only hits and unclear results are named; the others gave an inactive call; ! = repeats disagree.

CCCN1CCCCC(NC(=O)c2c(F)cccc2F)C1=O (configuration not stated)	S100A4 MyoIIA 107 (no result: PfHsp90 yeast 2, AF4-AF9 inh, Cneo AK release)
O=C(C[C@@H]1CC[C@@H](NC(=O)Nc2ccc3c(c2)OCO3)[C@@H](CO)O1)NCc1ccc2c(c1)OCO2	DENV2 CPE rescue 29 (no result: PfHsp90 yeast 2)
S=C(Nc1ccccc1)N1CCc2ccccc21	none
COC(=O)[C@@H]1[C@@H](CO)[C@@H]2Cn3c(ccc(-c4ccccc4F)c3=O)[C@@H]2N1C(=O)c1cnccn1	none (no result: PfHsp90 yeast 2)
C[C@@H]1CN([C@@H](C)CO)C(=O)Cc2cc(NC(=O)Cn3cnnn3)ccc2O[C@@H]1CN(C)S(=O)(=O)c1ccccc1	none (no result: S100A4 MyoIIA, PfHsp90 yeast 2, AF4-AF9 inh, DENV2 CPE rescue, Cneo AK release)
CN(C)CCNc1oc(COc2ccc(-c3ccccc3)cc2)nc1C#N	AF4-AF9 inh inconclusive, Ecoli rRNA inh -36
C[C@@H]1CN([C@@H](C)CO)C(=O)c2cc(C3=CCCC3)cnc2O[C@H]1CN(C)C	none (no result: PfHsp90 yeast 2)
Cc1ccc(-c2ccc3c(c2)O[C@@H](CN(C)C(=O)Nc2ccc(F)cc2)[C@@H](C)CN([C@@H](C)CO)S3(=O)=O)cc1	DENV2 CPE rescue 30 (no result: PfHsp90 yeast 2)
Cc1nc(C)c(CC(=O)N/N=C/c2ccc(O)cc2)c(=O)[nH]1	DENV2 CPE rescue 31 (no result: Cneo AK release)
CC(C)NC(=O)N1CC[C@@H]2[C@H]1c1cc(Br)ccc1N(C)[C@@H]2CO	DENV2 CPE rescue 108 (no result: PfHsp90 yeast 2)
COc1ccc(Nc2nnc(-c3ccc(C(N)=O)cc3)c3ccccc23)cc1	Ecoli rRNA inh -38
CCC(=O)N1CC2(C1)CN(S(C)(=O)=O)[C@H](CO)c1[nH]c3cc(OC)ccc3c12	none (no result: PfHsp90 yeast 2, Cneo AK release)
CC(NC(=O)c1ccccc1)C(=O)OCn1nnc2ccccc2c1=O (configuration not stated)	DENV2 CPE rescue 33
COC(=O)C[C@H]1CC[C@@H]2[C@H](COc3ccc(NC(=O)c4ccc(OC)cc4)cc3C(=O)N2C)O1	none (no result: PfHsp90 yeast 2)
C/C=C/c1ccc(C2[C@H]3CNC[C@@H]2N3C(=O)NCCC)cc1 (some centres not stated)	DENV2 CPE rescue 25! (no result: PfHsp90 yeast 2, Cneo AK release)
O=C(C[C@H]1CC[C@@H]2[C@H](COC[C@H](O)CN2C(=O)c2ccccc2F)O1)N1CCN(c2ccccc2)CC1	none (no result: PfHsp90 yeast 2)
CC(=O)Nc1ccc(-c2ccnc3c2CC(C(=O)Nc2ccccc2)O3)cc1 (configuration not stated)	DENV2 CPE rescue 55.9 (no result: PfHsp90 yeast 2)
COc1ccccc1NC1=C(NC(C)=O)C(=O)c2ccccc2C1=O	none (no result: DENV2 CPE rescue, Cneo AK release)
O=C(CSC(=S)N1CCOCC1)Nc1ncc2c(n1)CC(c1ccco1)CC2=O (configuration not stated)	DENV2 CPE rescue 30 (no result: Cneo AK release)
O=C1C[C@@H](c2ccc(O)cc2)Oc2cc(O)cc(O)c21	DENV2 CPE rescue 103
C[C@@H]1CCCCO[C@H](CN(C)C(=O)c2ccccc2)[C@@H](C)CN([C@H](C)CO)C(=O)c2cc(NC(=O)Nc3ccc(F)cc3)ccc2O1	DENV2 CPE rescue 32 (no result: PfHsp90 yeast 2)
COc1cc2nc(Nc3ccc(C)c(Cl)c3)nc(N)c2cc1OC	AF4-AF9 inh 33
CO[C@H]1CN(C)C(=O)c2ccc(NC(C)=O)cc2OC[C@@H](C)N(S(=O)(=O)c2cn(C)cn2)C[C@@H]1C	DENV2 CPE rescue 25.9 (no result: PfHsp90 yeast 2)
COc1ccc(COCCN2CCN(S(=O)(=O)c3ccc(C)cc3)CCC2=O)cc1	DENV2 CPE rescue 79 (no result: PfHsp90 yeast 2, Cneo AK release)
C[C@@H]1CN([C@H](C)CO)C(=O)Cc2cc(NC(=O)Nc3ccccc3)ccc2O[C@H]1CN(C)S(=O)(=O)c1cccs1	none (no result: PfHsp90 yeast 2)
CCC(=O)N1CCN(c2ccc(Cl)cc2NC(=O)c2ccc([N+](=O)[O-])o2)CC1	none
C/C=C/c1ccc(C2[C@@H]3CN(C(=O)Nc4ccc(C(F)(F)F)cc4)C[C@H]2N3)cc1 (some centres not stated)	DENV2 CPE rescue 41! (no result: S100A4 MyoIIA, PfHsp90 yeast 2, AF4-AF9 inh, Cneo AK release)
CCN1CCN(C(=O)c2ccc3c(c2)N(Cc2ccccc2)C(=O)c2ccccc2S3=O)CC1 (configuration not stated)	AF4-AF9 inh 49
COc1ccc(S(=O)(=O)N(C)C[C@H]2OCCCC[C@H](C)Oc3ccc(NC(=O)Nc4ccc(C(F)(F)F)cc4)cc3C(=O)N([C@H](C)CO)C[C@@H]2C)cc1	none (no result: PfHsp90 yeast 2)
CN(C)c1ccc(S(=O)(=O)NCC(=O)N2CCN(S(=O)(=O)c3cccc(F)c3)CC2)cc1[N+](=O)[O-]	none
CO[C@@H]1CN(C)C(=O)c2cc(NS(C)(=O)=O)ccc2OC[C@H](C)N(C(=O)C2CCCC2)C[C@@H]1C	none (no result: PfHsp90 yeast 2)
C[C@H]1CN([C@@H](C)CO)C(=O)c2cc(-c3cncnc3)cnc2O[C@@H]1CN(C)CC1CCCC1	none (no result: PfHsp90 yeast 2)
COc1cc(OC)nc(Oc2ccccc2C(=O)Oc2ccccc2Cl)n1	Ecoli rRNA inh -23
CC(C)C[C@H]1COc2cc(NCc3ccc(Cl)c(Cl)c3)ccc2S(=O)(=O)N1	Ecoli rRNA inh -26 (no result: PfHsp90 yeast 2, Cneo AK release)
COc1cccc(NC(=O)N[C@@H]2C=C[C@H](CC(=O)N3CCOCC3)O[C@H]2CO)c1	none (no result: PfHsp90 yeast 2)
COC(=O)Cc1c(O)ccn(Cc2ccc(Cl)c(Cl)c2)c1=O	Ecoli rRNA inh -21 (no result: Cneo AK release)
COc1cccc(-c2ccc([C@H]3[C@@H](CO)N4C(=O)CN(C(=O)c5ccncc5)C[C@@H]34)cc2)c1	none (no result: PfHsp90 yeast 2, Cneo AK release)
CO[C@H]1CN(C)C(=O)c2ccc(NC(=O)C3CC3)cc2OC[C@@H](C)N(C(=O)c2ccncc2)C[C@H]1C	none (no result: PfHsp90 yeast 2, DENV2 CPE rescue)
CO[C@@H]1CN(C)C(=O)c2cc(NS(=O)(=O)c3cn(C)cn3)ccc2OC[C@@H](C)N(Cc2cccc(F)c2)C[C@@H]1C	none (no result: PfHsp90 yeast 2)
O=C1C2C3C=CC(CNS(=O)(=O)c4ccccc4)(O3)C2C(=O)N1c1ccc(Cl)cc1 (configuration not stated)	PfHsp90 yeast 2 105, DENV2 CPE rescue inconclusive (no result: Cneo AK release)
C[C@@H]1CCCCO[C@@H](CN(C)C(=O)Nc2cccc3ccccc23)[C@H](C)CN([C@@H](C)CO)C(=O)c2cc(NC(=O)C3CCCCC3)ccc2O1	S100A4 MyoIIA 117 (no result: PfHsp90 yeast 2)
COCC(=O)N1CC(=O)N2[C@H](CO)[C@H](c3ccc(C#Cc4cccnc4)cc3)[C@@H]2C1	none (no result: PfHsp90 yeast 2, Cneo AK release)
CC(=O)c1ccc(NC(=S)Nc2ccc3cn[nH]c3c2)cc1	none
O=C(c1ccccc1)c1ccc(-c2ccc(O)cc2)cc1	Ecoli rRNA inh -28
C[C@H]1CN([C@@H](C)CO)C(=O)c2cc(C3=CCCCC3)cnc2O[C@H]1CN(C)C(=O)Cc1cccnc1	none (no result: PfHsp90 yeast 2)
CCCNC(=O)C[C@@H]1C[C@H]2c3cc(NC(=O)C4CCC4)ccc3O[C@H]2[C@H](CO)O1	none (no result: PfHsp90 yeast 2)
